Measurements: ChEMBL document CHEMBL1131640, “L-carnitine esters as "soft", broad-spectrum antimicrobial amphiphiles” (J Med Chem, 1998)

What was measured:
Format in all cases: functional
Escherichia coli = test: Minimal inhibitory concentration against Escherichia coli
Procedure, shortened: (§1)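 Microtiter broth dilution MIC assay. Strains: S. aureus, S. faecalis, E. coli, P. vulgaris and C. albicans were wild-type clinical isolates; S. cerevisiae ATCC 7752, A. fumigatus ATCC 28212, A. niger ATCC 16404 and M. mucedo ATCC 7941.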

Staphylococcus aureus = test: Minimal inhibitory concentration against Staphylococcus aureus; procedure, shortened: as §1
Proteus vulgaris = test: Minimal inhibitory concentration against Proteus vulgaris; procedure, shortened: as §1
Enterococcus faecalis = test: Minimal inhibitory concentration against Streptococcus faecalis; procedure, shortened: as §1
Saccharomyces cerevisiae = test: Minimal inhibitory concentration against Saccharomyces cerevisiae; procedure, shortened: as §1
Aspergillus fumigatus = test: Minimal inhibitory concentration against Aspergillus fumigatus; procedure, shortened: as §1
Mucor mucedo = test: Minimal inhibitory concentration against Mucor mucedo; procedure, shortened: as §1
Aspergillus niger = test: Minimal inhibitory concentration against Aspergillus niger; procedure, shortened: as §1
Candida albicans = test: Minimal inhibitory concentration against Candida albicans; procedure, shortened: as §1

Row | SMILES | MIC (Escherichia coli) | MIC (Staphylococcus aureus) | MIC (Proteus vulgaris) | MIC (Enterococcus faecalis) | MIC (Saccharomyces cerevisiae) | MIC (Aspergillus fumigatus) | MIC (Mucor mucedo) | MIC (Aspergillus niger) | MIC (Candida albicans)
1 | CCCCCCCCCCCCCOC(=O)C[C@H](C[N+](C)(C)C)OC(=O)CCCCCCC.[Cl-] | > 100 µg/mL | 6.25 µg/mL | > 100 µg/mL | 6.25 µg/mL |  |  |  |  | 
2 | CCCCCC(CCCCC)OC(=O)C[C@H](C[N+](C)(C)C)OC(=O)CC(C)C.[Cl-] | 100 µg/mL | 12.5 µg/mL | > 100 µg/mL | 3.12 µg/mL | 12.5 µg/mL | > 100 µg/mL | 100 µg/mL | 50 µg/mL | 25 µg/mL
3 | CCCCCCCCCCCCCCCCCC(=O)O[C@H](CC(=O)O)C[N+](C)(C)C.[Cl-] | > 100 µg/mL | > 100 µg/mL | > 100 µg/mL | 25 µg/mL | > 100 µg/mL | > 100 µg/mL | > 100 µg/mL | > 100 µg/mL | > 100 µg/mL
4 | CCCCCCCCCCC(=O)O[C@H](CC(=O)OCCCCCCC(F)(F)C(F)(F)C(F)(F)C(F)(F)F)C[N+](C)(C)C.[Cl-] | > 100 µg/mL | 12.5 µg/mL | > 100 µg/mL |  | 12.5 µg/mL | 25 µg/mL | 50 µg/mL | 12.5 µg/mL | 12.5 µg/mL
5 | CCCCCCCCCCCOC(=O)C[C@H](C[N+](C)(C)C)OC(=O)CCCCCCC.[Cl-] | 25 µg/mL | 3.12 µg/mL | > 100 µg/mL | 3.12 µg/mL | > 100 µg/mL |  |  |  | 
6 | CCCCCCCCCCCCOC(=O)C[C@H](C[N+](C)(C)C)OC(=O)CC(C)C.[Cl-] | 100 µg/mL | 3.12 µg/mL | > 100 µg/mL | 3.12 µg/mL | 1.56 µg/mL |  |  |  | 
7 | CCCCCCCCCCCCOC(=O)C[C@H](C[N+](C)(C)C)OC(=O)C(C)C.[Cl-] | 25 µg/mL | 6.25 µg/mL | 100 µg/mL | 3.12 µg/mL |  |  |  |  | 
8 | CCCCCCCOC(=O)C[C@H](C[N+](C)(C)C)OC(=O)CCCCCCCCCBr.[Cl-] | 50 µg/mL | 3.12 µg/mL | 100 µg/mL | 3.12 µg/mL | > 100 µg/mL | 6.25 µg/mL | 25 µg/mL | 6.25 µg/mL | 3.12 µg/mL
9 | CCCCCCCCCCCC(=O)O[C@H](CC(=O)OCCOc1ccccc1)C[N+](C)(C)C.[Cl-] | 50 µg/mL | 6.25 µg/mL | 100 µg/mL | 3.12 µg/mL | 3.12 µg/mL | 12.5 µg/mL | 25 µg/mL | 12.5 µg/mL | 3.12 µg/mL
10 | CCCCCCCCCCCCCOC(=O)C[C@H](C[N+](C)(C)C)OC(=O)CC(C)C.[Cl-] | 100 µg/mL | 3.12 µg/mL | 100 µg/mL | 1.56 µg/mL |  |  |  |  | 
11 | CCCCCCCCCCCCCCCCOC(=O)C[C@H](C[N+](C)(C)C)OC(=O)CC(C)C.[Cl-] | > 100 µg/mL | 6.25 µg/mL | > 100 µg/mL | 3.12 µg/mL | 3.12 µg/mL |  |  |  | 
12 | CCCCCCCCCCC(=O)O[C@H](CC(=O)OCCOc1ccccc1)C[N+](C)(C)C.[Cl-] | 25 µg/mL | 6.25 µg/mL | 50 µg/mL | 3.12 µg/mL | 12.5 µg/mL | 25 µg/mL | 50 µg/mL | 25 µg/mL | 3.12 µg/mL
13 | CCCCCCCCCCCCCOC(=O)C[C@H](C[N+](C)(C)C)OC(=O)CCCCCCCCCC.[Cl-] | > 100 µg/mL | 50 µg/mL | > 100 µg/mL | 25 µg/mL | 25 µg/mL | > 100 µg/mL | 50 µg/mL | 100 µg/mL | 25 µg/mL
14 | CCCCCCCCCCCOC(=O)C[C@H](C[N+](C)(C)C)OC(=O)CC(C)C.[Cl-] | 25 µg/mL | 6.25 µg/mL | 50 µg/mL | 3.12 µg/mL |  |  |  |  | 
15 | CCCCCCCCCCCOC(=O)C[C@H](C[N+](C)(C)C)OC(=O)CCCCCCCCCC.[Cl-] | > 100 µg/mL | > 100 µg/mL | > 100 µg/mL | 3.12 µg/mL | > 100 µg/mL |  |  |  | 
16 | CCCCCCCCCCCCCOC(=O)C[C@H](C[N+](C)(C)C)OC(=O)CCCCCC.[Cl-] | > 100 µg/mL | 6.25 µg/mL | > 100 µg/mL | 3.12 µg/mL |  |  |  |  | 
17 | CC(C)CC(=O)O[C@H](CC(=O)OCCCCCCC(F)(F)C(F)(F)C(F)(F)C(F)(F)F)C[N+](C)(C)C.[Cl-] | > 100 µg/mL | 12.5 µg/mL | 100 µg/mL | 6.25 µg/mL | 25 µg/mL | 100 µg/mL | 50 µg/mL | 50 µg/mL | 12.5 µg/mL
